Screening results: PubChem, Johns Hopkins Ion Channel Center
TRPC6 activator: activates the mouse TRPC6 cation channel; hit rate 0.13% among 310,000; B-score at 10 µM; HEK293-TRPC6 membrane potential dye fluorescence; stronger effect = higher value; Q61143;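 active means B-score of the integrated fluorescence ratio above library mean plus 3 SD, and starting fluorescence ratio within library mean plus 5 SD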;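 further: higher score means more depolarization so channel activation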
TRPC4 inh: TRPC4 (mouse) channel inhibition. Q9QUQ5. HEK293 TRPC4beta/mu-opioid, DAMGO-evoked Fluo4 calcium flux; stronger effect = lower value. B-score at 10 µM. hit rate 0.39% among 300,000;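 active means B-score over 3 SD under the library average, no early fluorescence shift, positive overall ratio signal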
Target sequence (Q9QUQ5 whole entry, looked up): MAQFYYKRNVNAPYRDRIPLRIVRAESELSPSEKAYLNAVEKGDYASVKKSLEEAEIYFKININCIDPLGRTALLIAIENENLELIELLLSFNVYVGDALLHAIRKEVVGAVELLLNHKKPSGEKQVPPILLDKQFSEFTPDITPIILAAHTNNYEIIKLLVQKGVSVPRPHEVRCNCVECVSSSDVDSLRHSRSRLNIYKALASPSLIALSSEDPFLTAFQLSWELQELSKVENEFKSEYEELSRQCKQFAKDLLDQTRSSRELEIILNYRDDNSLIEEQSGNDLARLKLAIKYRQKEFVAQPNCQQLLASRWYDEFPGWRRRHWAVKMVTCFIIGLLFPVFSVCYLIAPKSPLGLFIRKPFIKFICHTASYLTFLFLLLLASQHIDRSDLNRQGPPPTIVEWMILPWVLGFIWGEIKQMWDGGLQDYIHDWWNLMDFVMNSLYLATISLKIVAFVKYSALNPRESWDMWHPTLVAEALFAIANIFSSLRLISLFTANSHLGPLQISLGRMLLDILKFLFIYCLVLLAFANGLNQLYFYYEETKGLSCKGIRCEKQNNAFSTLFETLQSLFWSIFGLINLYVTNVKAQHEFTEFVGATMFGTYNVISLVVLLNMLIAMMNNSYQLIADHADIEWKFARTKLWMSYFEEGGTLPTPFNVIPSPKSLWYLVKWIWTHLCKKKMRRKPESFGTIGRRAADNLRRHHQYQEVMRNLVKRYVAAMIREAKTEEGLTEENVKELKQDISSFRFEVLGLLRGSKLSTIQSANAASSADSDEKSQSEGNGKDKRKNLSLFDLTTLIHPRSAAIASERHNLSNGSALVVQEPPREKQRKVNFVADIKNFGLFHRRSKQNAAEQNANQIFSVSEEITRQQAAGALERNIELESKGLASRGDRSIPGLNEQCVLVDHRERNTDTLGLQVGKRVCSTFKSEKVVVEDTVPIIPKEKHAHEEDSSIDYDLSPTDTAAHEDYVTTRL
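material = TRPC4beta/mu-opioid receptor HEK293 cell line | probe or stimulus = sequential submaximal and maximal DAMGO stimulation | compound dosing = one concentration per compound | measured by = Fluo4 Ca2+ flux fluorescence | evaluation = integrated fluorescence ratio relative to baseline, converted to per-well B score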
TRPC4 PAM: allosteric potentiators of mouse TRPC4 channel | hit rate 0.42% among 310,000 | Q9QUQ5 | HEK293 TRPC4beta/mu-opioid, DAMGO EC20, Fluo-4 Ca2+ flux; stronger effect = higher value | AID 2227 | B-score at 10 µM;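 active means B-score of calcium response area above 5 SD of library B-scores, with initial fluorescence ratio within 5 SD of library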;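 further: B-score of integrated fluorescence ratio over time as area under calcium response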
TRPC4 act: opens the mouse TRPC4 cation channel; hit rate 0.49% among 310,000; Q9QUQ5; B-score at 10 µM; AID 2237; HEK293 TRPC4beta/mu-opioid, Fluo4 calcium fluorescence; stronger effect = higher value;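 active means B-score above 5 SD of library B-scores, and initial fluorescence ratio not above library mean plus 5 SD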;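 further: positive B-score marks a calcium rise read as TRPC4 activation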
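system = HEK293 cells stably co-expressing mouse TRPC4beta and mu-opioid receptor | schedule = Fluo4 dye loading 45 min at room temperature, 110 s recording | measure = B-scored integrated calcium fluorescence ratio | signal = Fluo4 calcium-sensitive dye fluorescence, kinetic, 1 Hz baseline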
TRPC6 inh: blocks the mouse TRPC6 cation channel | Q61143 | HEK293-TRPC6, membrane potential dye, ACh-evoked depolarization; stronger effect = lower value | B-score at 10 µM | hit rate 1.1% among 310,000;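 active means B-score under library mean minus 3 SD, initial fluorescence not abnormally high, positive integrated signal ratio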;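 further: B-score derived from integrated fluorescence ratio over the kinetic read; more negative B-score means stronger inhibition of depolarization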
TRPC4 spec 2: mouse TRPC4 off-target activity of TRPC6 inhibitors, second screen. hit rate 42% among 920. HEK293 TRPC4/MOR, membrane potential dye fluorescence; channel activated by saturating DAMGO dose. inhibition, % at 10 µM. shares compounds with TRPC6 inh;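 active means compounds whose fluorescence signal differed from control wells by over 3 SD, either direction, in both duplicate plates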
TRPC4 spec: tests whether TRPC6 inhibitors also affect mouse TRPC4; shares compounds with TRPC6 inh; HEK293 TRPC4/mu-opioid, membrane potential fluorescence; activity change, negative = inhibition, % at 10 µM; hit rate 61% among 920;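 active means rise or fall in signal beyond 3 SD of buffer-only wells in both replicate plates, either sign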;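 further: integrated kinetic ratio of fluorescence range over baseline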
HEK293 MPD ctr 2-1: parental HEK293 nonspecific activity of TRPC6 inhibitors, second screen; shares compounds with TRPC6 inh; parental HEK293 membrane potential dye fluorescence; maximal acetylcholine challenge after compound addition; signal change vs control, % at 10 µM; hit rate 31% among 920;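 active means membrane potential signal moving either way by over 3 SD of the maximum-effect control, in both duplicate plates, meaning non-specific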
HEK293 MPD ctr-1: parental HEK293 nonspecific activity of TRPC6 inhibitors. parental HEK293 membrane potential dye fluorescence. shares compounds with TRPC6 inh. hit rate 60% among 920. membrane potential signal change, % at 10 µM;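 active means membrane potential signal shifting up or down by more than 3 SD of buffer-only wells, on both duplicate plates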
HEK293 MPD ctr-2: checks TRPC6 modulator effects in parental HEK293 cells; hit rate 51% among 2,400; membrane potential dye fluorescence; membrane potential signal change, % at 10 µM; shares compounds with TRPC6 inh; AID 488924;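 active means membrane potential signal moves up or down beyond 5 SD from buffer-only wells, on both duplicate plates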
HEK293 MPD ctr 2-2: second check of TRPC6 modulator effects in parental HEK293 cells. shares compounds with TRPC6 inh. membrane potential dye fluorescence; after compound, maximal acetylcholine stimulation. inhibition, % at 10 µM. hit rate 14% among 2,400;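 active means membrane potential signal drops by more than 5 SD from the mean control signal, in both duplicate plates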;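 further: plate controls were acetylcholine ECmax control wells for no effect and buffer only wells for full effect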
TRPC4/MOR mod: tests whether TRPC6 modulators also affect mouse TRPC4 | percent change from control (negative = decrease, positive = increase), % at 10 µM | HEK293 TRPC4/mu-opioid, membrane potential fluorescence | hit rate 69% among 2,400 | shares compounds with TRPC6 inh;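 active means membrane potential signal moved up or down beyond 5 SD of buffer control wells, in both duplicate plates, actives on both sides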;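 further: plate controls were assay buffer wells for no effect and DAMGO maximal-effect wells for full effect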
TRPC4 ctr inh 2: second selectivity test of TRPC6 modulators against mouse TRPC4. inhibition, % at 10 µM. AID 488928. hit rate 55% among 2,400. HEK293 TRPC4/mu-opioid, membrane potential dye fluorescence; stimulated with maximal-effect DAMGO. shares compounds with TRPC6 inh;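 active means drop in membrane potential signal beyond 5 SD of the control wells in both duplicate plates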;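 further: TRPC4 counter screen for TRPC6 hits run under conditions tuned for TRPC6 not TRPC4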
TRPC6 block conf: mouse TRPC6 inhibitor confirmation; hit rate 43% among 3,300; inhibition, % at 10 µM; HEK293-TRPC6, membrane potential dye, ACh-evoked depolarization; shares compounds with TRPC6 inh;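 active means fluorescence ratio falls more than 5 SD below the full-stimulation control mean, in both duplicate runs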;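 further: integrated fluorescence ratio of peak minus minimum over baseline after agonist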
TRPC6 act confirm: mouse TRPC6 activator confirmation | AID 488961 | hit rate 11% among 2,800 | activation, % at 10 µM | HEK293-TRPC6 membrane potential dye fluorescence, FDSS | shares compounds with TRPC6 inh;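 active means ratio signal rise beyond 5 SD above unstimulated control wells' mean, seen in both duplicate runs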;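 further: plate controls were buffer EC0 wells for no effect and acetylcholine ECmax response for full effect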
Starred values were filed as active, the others as inactive; i = inactive; . = no result given. Compounds with a hit are over-represented: about 2.3% of the library has one in this group of screens.

SMILES	TRPC6 activator	TRPC4 inh	TRPC4 PAM	TRPC4 act	TRPC6 inh	TRPC4 spec 2	TRPC4 spec	HEK293 MPD ctr 2-1	HEK293 MPD ctr-1	TRPC6 block conf	TRPC6 act confirm	others
CN1CCN(C(=O)c2cccc(COc3cc(Cl)ccc3Cl)c2)CC1	i	i	i	i	i	.	.	.	.	.	.
CC(=O)c1cccc(Nc2cc(C)nc3ccccc23)c1	i	i	i	i	-5.61*	.	.	.	.	i	i	HEK293 MPD ctr-2=-120.0%*;HEK293 MPD ctr 2-2=i;TRPC4/MOR mod=-19.5%*;TRPC4 ctr inh 2=47.5%*
CN(C)c1ccc(N=C/C=C2\N(C)c3ccccc3C2(C)C)cc1	i	i	i	i	-6.58*	.	.	.	.	58.5%*	i	HEK293 MPD ctr-2=i;HEK293 MPD ctr 2-2=i;TRPC4/MOR mod=-16.0%*;TRPC4 ctr inh 2=53.0%*
CN1CCN(/N=C/c2nc(-c3cccc([N+](=O)[O-])c3)n3ccccc23)CC1	i	i	i	i	-5.15*	.	.	.	.	51.0%*	i	HEK293 MPD ctr-2=-165.0%*;HEK293 MPD ctr 2-2=i;TRPC4/MOR mod=-30.0%*;TRPC4 ctr inh 2=46.0%*
Cc1nnsc1C(=O)N/N=C/c1ccccc1	i	i	i	i	i	.	.	.	.	.	.
O=C(NCCN1CCN(C(=O)c2ccc(F)cc2)CC1)c1ccc(F)cc1	i	i	i	i	i	.	.	.	.	.	.
CS(=O)(=O)N1CCN(C(=O)C2c3ccccc3Oc3ccccc32)CC1	i	i	i	i	-5.7*	.	.	.	.	42.5%*	.	HEK293 MPD ctr-2=i;HEK293 MPD ctr 2-2=i;TRPC4/MOR mod=18.0%*;TRPC4 ctr inh 2=i
CN(C)C(CNC(=O)CSc1nc2ccccc2c(=O)n1Cc1ccco1)c1ccccc1 (configuration not stated)	i	i	i	i	i	.	.	.	.	.	.
CC1=CC(=O)C=C(C)C1=NOS(=O)(=O)c1ccccc1	i	i	i	i	i	.	.	.	.	.	.
Cc1cc(N2CCCC2)nc2ccc(NC(=S)NCCCOC(C)C)cc12	i	i	i	i	-7.13*	.	.	.	.	42.0%*	i	HEK293 MPD ctr-2=-126.5%*;HEK293 MPD ctr 2-2=i;TRPC4/MOR mod=-22.0%*;TRPC4 ctr inh 2=46.0%*
c1ccc(-c2cc(NCCN3CCCCC3)c3ccccc3n2)cc1	i	i	i	i	-8.68*	.	.	.	.	64.0%*	i	HEK293 MPD ctr-2=-181.5%*;HEK293 MPD ctr 2-2=65.5%*;TRPC4/MOR mod=-36.0%*;TRPC4 ctr inh 2=71.5%*
COc1ccc(C2N(c3ccccc3)C(=S)N3CCCN23)cc1 (configuration not stated)	i	i	i	i	i	.	.	.	.	.	.
CC(=O)Nc1ccc(S(=O)(=O)N2CCN(c3cc(C)nc4ccccc34)CC2)cc1	i	i	i	i	-7.75*	.	.	.	.	45.5%*	i	HEK293 MPD ctr-2=-267.0%*;HEK293 MPD ctr 2-2=i;TRPC4/MOR mod=-45.0%*;TRPC4 ctr inh 2=70.0%*
